From ChEMBL document CHEMBL1123408, “Influence of alkyl-chain fluorination on the action of mammary tumor inhibiting 2,3-bis(hydroxyphenyl)butanes and 2,3-bis(hydroxyphenyl)but-2-enes” (1986)
Where “and” joins values, the source holds several entries; their conditions need not be identical. Equal values may be shown once.

Legend:
[1] = biological target: T1, Estrogen receptor (Mus musculus) (UniProt O08537+P19785); experiment: (§1) Uterotrophic effect in mice at 0 ug dose; format: functional, tissue-based; set-up: unit not given here; conditions: Uterus
Procedure, shortened: (§2)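 Immature female NMRI mice, 20 days old, 10 per group, given daily sc injections of 0.1 mL olive oil solution for 3 days. Uteri removed 24 h after the last dose, fixed in Bouin's solution, washed, dried and weighed. Antiestrogenic testing measured inhibition of estrone-stimulated uterine growth.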

[2] = biological target: T1, Estrogen receptor (Mus musculus); experiment: (§3) Uterotrophic effect in mice at 1 ug dose; format: functional, tissue-based; conditions: Uterus; procedure, shortened: as §2
[3] = biological target: T1, Estrogen receptor (Mus musculus); experiment: (§4) Uterotrophic effect in mice at 10 ug dose; format: functional, tissue-based; set-up: unit not given here; conditions: Uterus; procedure, shortened: as §2
[4] = biological target: T1, Estrogen receptor (Mus musculus); experiment: (§5) Uterotrophic effect in mice at 100 ug dose; format: functional, tissue-based; set-up: unit not given here; conditions: Uterus; procedure, shortened: as §2
[5] = biological target: T1, Estrogen receptor (Mus musculus); experiment: Uterotrophic effect in mice at 1000 ug dose; format: functional, tissue-based; set-up: unit not given here; conditions: Uterus; procedure, shortened: as §2
[6] = biological target: T1, Estrogen receptor (Mus musculus); experiment: as §1; format: functional, tissue-based; set-up: unit not given here; conditions: Uterus; procedure, shortened: as §2; remark: listed apart in the source
[7] = biological target: T1, Estrogen receptor (Mus musculus); experiment: as §5; format: functional, tissue-based; set-up: unit not given here; conditions: Uterus; procedure, shortened: as §2; remark: listed apart in the source
[8] = biological target: T1, Estrogen receptor (Mus musculus); experiment: Uterotrophic effect in mice at 25 ug dose; format: functional, tissue-based; set-up: unit not given here; conditions: Uterus; procedure, shortened: as §2
[9] = biological target: T1, Estrogen receptor (Mus musculus); experiment: Uterotrophic effect in mice at 500 ug dose; format: functional, tissue-based; set-up: unit not given here; conditions: Uterus; procedure, shortened: as §2
[10] = biological target: T1, Estrogen receptor (Mus musculus); experiment: Uterotrophic effect in mice at 5 ug dose; format: functional, tissue-based; conditions: Uterus; procedure, shortened: as §2
[11] = biological target: T1, Estrogen receptor (Mus musculus); experiment: Uterotrophic effect in BD2F mice bearing transplantable hormone dependent MXT at 2.76 mg dose; format: functional, tissue-based; conditions: Uterus
Procedure, shortened: (§6)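 MXT-bearing female BD2F1 mice (10 per group) dosed sc in olive oil three times weekly for 6 weeks from the day after tumor transplantation. Uteri excised at sacrifice and dry weight determined; values given as mean ± SD.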

[12] = biological target: T1, Estrogen receptor (Mus musculus); experiment: Anti-uterotrophic effect in mice at 25 ug dose; format: functional
Procedure, shortened: (§7)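 Immature female NMRI mice, 20 days old (14.5 ± 1.2 g), randomized into groups of 10. Each received a daily sc injection of compound in 0.1 mL olive oil for 3 days, given together with estrone. Uteri were taken 24 h after the last injection, fixed in Bouin's solution, washed, dried and weighed. The read-out was inhibition of estrone-stimulated uterine growth.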

[13] = biological target: T1, Estrogen receptor (Mus musculus); experiment: Uterotrophic effect in BD2F mice bearing transplantable hormone dependent MXT at 13.80 mg dose; format: functional, tissue-based; conditions: Uterus; procedure, shortened: as §6
[14] = species: Mus musculus; experiment: Relative average tumor wet weight in treated compared to untreated mice at 13.80 mg dose; format: functional
Procedure, shortened: (§8)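 MXT mammary tumor pieces of 1-2 mm³ from syngeneic donors were implanted sc by trocar into female BD2F₁ mice aged 8-10 weeks (20.0 ± 1.7 g), groups of 10. From the next day, compound in olive oil was given sc three times weekly for 6 weeks. Tumor wet weight was measured at the end and expressed as % T/C.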

[15] = species: Mus musculus; experiment: Relative average tumor wet weight in treated compared to untreated mice at 2.76 mg dose; format: functional
Procedure, shortened: (§9)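 Syngeneic female BD2F1 mice (8–10 weeks) received sc trocar implants of 1–2-mm³ MXT tumor pieces, 10 per group. Treatment began the next day: sc doses in olive oil (solution or suspension), three times weekly for 6 weeks. Tamoxifen-treated control group included. Tumor wet weight measured at sacrifice; expressed as % T/C versus untreated controls.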

[16] = biological target: T1, Estrogen receptor (Mus musculus); experiment: as §3; format: functional, tissue-based; set-up: unit not given here; conditions: Uterus; procedure, shortened: as §2
[17] = biological target: T1, Estrogen receptor (Mus musculus); experiment: Uterotrophic effect in mice at 0.1 ug dose; format: functional, tissue-based; set-up: unit not given here; conditions: Uterus; procedure, shortened: as §2
[18] = biological target: T1, Estrogen receptor (Mus musculus); experiment: Uterotrophic effect in BD2F mice bearing transplantable hormone dependent MXT at 4 mg dose; format: functional, tissue-based; procedure, shortened: as §6
[19] = biological target: T1, Estrogen receptor (Mus musculus); experiment: Uterotrophic effect in BD2F mice bearing transplantable hormone dependent MXT at 0.8 mg dose; format: functional, tissue-based; procedure, shortened: as §6
[20] = species: Mus musculus; experiment: Relative average tumor wet weight in treated compared to untreated mice at 0.8 mg dose; format: functional; procedure, shortened: as §8
[21] = species: Mus musculus; experiment: Relative average tumor wet weight in treated compared to untreated mice at 4 mg dose; format: functional; procedure, shortened: as §9
[22] = biological target: T1, Estrogen receptor (Mus musculus); experiment: as §4; format: functional, tissue-based; conditions: Uterus; procedure, shortened: as §2
[23] = biological target: T1, Estrogen receptor (Mus musculus); experiment: Anti-uterotrophic effect in mice at 500 ug dose; format: functional; procedure, shortened: as §7
[24] = biological target: T1, Estrogen receptor (Mus musculus); experiment: Uterotrophic effect in mice at 5000 ug dose; format: functional, tissue-based; conditions: Uterus, in the assay text read “50 ug” for “5000 ug”; procedure, shortened: as §2
[25] = biological target: T1, Estrogen receptor (Mus musculus); experiment: Uterotrophic effect in BD2F mice bearing transplantable hormone dependent MXT at 13.84 mg dose; format: functional, tissue-based; conditions: Uterus; procedure, shortened: as §6
[26] = species: Mus musculus; experiment: Relative average tumor wet weight in treated compared to untreated mice at 13.84 mg dose; format: functional; procedure, shortened: as §8
[27] = species: Mus musculus; experiment: Relative average tumor wet weight in treated compared to untreated mice at 2.77 mg dose; format: functional; procedure, shortened: as §9
[28] = system: Rattus norvegicus; experiment: Percent change in body weight in DMBA-Induced Hormone-Dependent Mammary Carcinoma rats at 18 mg/kg dose; format: functional
[29] = system: Rattus norvegicus; experiment: Percent change in body weight in DMBA-Induced Hormone-Dependent Mammary Carcinoma rats at 36 mg/kg dose; format: functional
[30] = system: Rattus norvegicus; experiment: Percent change in body weight in DMBA-Induced Hormone-Dependent Mammary Carcinoma rats at 72 mg/kg dose; format: functional
[31] = system: Rattus norvegicus; experiment: Percent change in total tumor area in DMBA-Induced Hormone-Dependent Mammary Carcinoma rats at 36 mg/kg dose; format: functional
[32] = system: Rattus norvegicus; experiment: Percent change in total tumor area in DMBA-Induced Hormone-Dependent Mammary Carcinoma rats at 18 mg/kg dose; format: functional
[33] = system: Rattus norvegicus; experiment: Percent change in total tumor area in DMBA-Induced Hormone-Dependent Mammary Carcinoma rats at 72 mg/kg dose; format: functional
[34] = system: Rattus norvegicus; experiment: Initial tumor number in DMBA-Induced Hormone-Dependent Mammary Carcinoma in rats at 72 mg/kg dose; format: functional
[35] = system: Rattus norvegicus; experiment: Initial tumor number in DMBA-Induced Hormone-Dependent Mammary Carcinoma in rats at 18 mg/kg dose; format: functional
[36] = system: Rattus norvegicus; experiment: Initial tumor number in DMBA-Induced Hormone-Dependent Mammary Carcinoma in rats at 36 mg/kg dose; format: functional
[37] = system: Rattus norvegicus; experiment: Final tumor number in DMBA-Induced Hormone-Dependent Mammary Carcinoma in rats at 18 mg/kg dose; format: functional
[38] = system: Rattus norvegicus; experiment: Final tumor number in DMBA-Induced Hormone-Dependent Mammary Carcinoma in rats at 36 mg/kg dose; format: functional
[39] = system: Rattus norvegicus; experiment: Final tumor number in DMBA-Induced Hormone-Dependent Mammary Carcinoma in rats at 72 mg/kg dose; format: functional
[40] = system: Rattus norvegicus; experiment: Percent unchanged tumors in DMBA-Induced Hormone-Dependent Mammary Carcinoma in rats at 18 mg/kg dose; format: functional
[41] = system: Rattus norvegicus; experiment: Percent unchanged tumors in DMBA-Induced Hormone-Dependent Mammary Carcinoma in rats at 36 mg/kg dose; format: functional
[42] = system: Rattus norvegicus; experiment: Percent unchanged tumors in DMBA-Induced Hormone-Dependent Mammary Carcinoma in rats at 72 mg/kg dose; format: functional
[43] = system: Rattus norvegicus; experiment: Percent partial remission in DMBA-Induced Hormone-Dependent Mammary Carcinoma in rats at 18 mg/kg dose; format: functional
[44] = system: Rattus norvegicus; experiment: Percent partial remission in DMBA-Induced Hormone-Dependent Mammary Carcinoma in rats at 36 mg/kg dose; format: functional
[45] = system: Rattus norvegicus; experiment: Percent partial remission in DMBA-Induced Hormone-Dependent Mammary Carcinoma in rats at 72 mg/kg dose; format: functional
[46] = system: Rattus norvegicus; experiment: Percent progression in DMBA-Induced Hormone-Dependent Mammary Carcinoma in rats at 18 mg/kg dose; format: functional
[47] = system: Rattus norvegicus; experiment: Percent progression in DMBA-Induced Hormone-Dependent Mammary Carcinoma in rats at 36 mg/kg dose; format: functional
[48] = system: Rattus norvegicus; experiment: Percent progression in DMBA-Induced Hormone-Dependent Mammary Carcinoma in rats at 72 mg/kg dose; format: functional
[49] = system: Rattus norvegicus; experiment: Percent complete remission in DMBA-Induced Hormone-Dependent Mammary Carcinoma in rats at 18 mg/kg dose; format: functional
[50] = system: Rattus norvegicus; experiment: Percent complete remission in DMBA-Induced Hormone-Dependent Mammary Carcinoma in rats at 36 mg/kg dose; format: functional
[51] = system: Rattus norvegicus; experiment: Percent complete remission in DMBA-Induced Hormone-Dependent Mammary Carcinoma in rats at 72 mg/kg dose; format: functional

T1 sequence (O08537 whole entry, looked up): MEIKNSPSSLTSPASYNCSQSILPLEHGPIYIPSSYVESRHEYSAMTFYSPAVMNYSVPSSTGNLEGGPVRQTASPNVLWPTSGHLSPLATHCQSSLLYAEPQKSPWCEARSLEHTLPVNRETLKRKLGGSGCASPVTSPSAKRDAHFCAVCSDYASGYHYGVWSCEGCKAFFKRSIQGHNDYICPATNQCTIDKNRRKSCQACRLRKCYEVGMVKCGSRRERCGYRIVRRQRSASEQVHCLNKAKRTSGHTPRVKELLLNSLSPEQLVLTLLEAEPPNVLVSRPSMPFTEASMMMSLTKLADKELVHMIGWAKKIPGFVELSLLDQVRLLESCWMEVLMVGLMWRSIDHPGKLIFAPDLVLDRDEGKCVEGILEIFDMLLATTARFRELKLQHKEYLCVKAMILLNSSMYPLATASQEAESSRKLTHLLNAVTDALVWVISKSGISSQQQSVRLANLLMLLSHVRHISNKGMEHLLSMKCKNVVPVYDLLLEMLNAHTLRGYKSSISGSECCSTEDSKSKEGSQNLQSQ
T1 sequence (P19785 whole entry, looked up): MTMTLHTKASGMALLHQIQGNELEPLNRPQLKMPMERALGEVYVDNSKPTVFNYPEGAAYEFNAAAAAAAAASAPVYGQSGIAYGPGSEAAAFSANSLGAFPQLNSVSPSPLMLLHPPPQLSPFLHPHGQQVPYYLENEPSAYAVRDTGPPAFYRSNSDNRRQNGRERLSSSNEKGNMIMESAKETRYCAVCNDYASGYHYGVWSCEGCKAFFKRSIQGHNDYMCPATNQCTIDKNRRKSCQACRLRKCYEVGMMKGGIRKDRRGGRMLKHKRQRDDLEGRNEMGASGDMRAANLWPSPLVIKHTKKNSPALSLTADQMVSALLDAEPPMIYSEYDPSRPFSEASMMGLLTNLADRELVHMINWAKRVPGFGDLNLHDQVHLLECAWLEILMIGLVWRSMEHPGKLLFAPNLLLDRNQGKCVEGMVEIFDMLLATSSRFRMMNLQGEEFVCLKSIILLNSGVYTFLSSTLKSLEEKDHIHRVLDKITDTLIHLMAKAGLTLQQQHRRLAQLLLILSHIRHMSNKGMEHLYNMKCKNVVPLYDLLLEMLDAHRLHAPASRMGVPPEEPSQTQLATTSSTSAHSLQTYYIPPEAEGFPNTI

C/C(=C(/C)c1ccc(O)cc1)c1ccc(O)cc1 [DIMETHYLSTILBESTROL]
Effect [1]: 16.7 | Effect [2]: 20.6 | Effect [3]: 25.4 | Effect [4]: 35.9 | Effect [5]: 41.8 | Effect [6]: 14.8 | Effect [7]: 39.8 | Effect [8]: 32 | Effect [9]: 48.7 | Effect [10]: 39.2 | Effect [11]: 74.7 | inhibition [12]: 30.1% | Effect [13]: 70.4 | TC [14]: 46.2% | TC [15]: 69.5%

Oc1ccc([C@H]([C@H](c2ccc(O)cc2)C(F)(F)F)C(F)(F)F)cc1
Effect [1]: 10.8 | Effect [16]: 42.5 | Effect [3]: 35.4 | Effect [17]: 46.9 | Uterus effect [18]: 188 | Uterus effect [19]: 136 | TC [20]: 21.3% | TC [21]: 7.2%

C/C(=C(/C)c1cccc(O)c1)c1cccc(O)c1
Effect [1]: 13.3 | Effect [4]: 13.8 | Effect [5]: 12.8 | Effect [6]: 12.9 | Effect [7]: 43.5 | Effect [22]: 12.2 | Effect [8]: 42.3 | Effect [9]: 33.1 | Effect [10]: 37.2 | Effect [11]: 80.7 | Effect [13]: 88.4 | inhibition [23]: 27.2% | TC [14]: 69.9% | TC [15]: 88%

C[C@H](c1cccc(O)c1)[C@@H](C)c1cccc(O)c1
Effect [1]: 11.9 | Effect [2]: 11.7 | Effect [3]: 12.4 | Effect [4]: 12.6 | Effect [5]: 13.1 | Effect [6]: 11.2 and 9.9 and 10.5 | Effect [17]: 38.5 [middle of 4 runs] | Effect [9]: 29 | Effect [24]: 34.3 | Effect [10]: 36.5 | Effect [25]: 73.5 | Effect [11]: 86.9 | TC [26]: 66.5% | TC [27]: 106% | Change in weight [28]: 2.4% | Change in weight [29]: 1.6% | Change in weight [30]: 0.9% | Change in tumor area % [31]: 105% | Change in tumor area % [32]: 188% | Change in tumor area % [33]: 6% | No. of tumors [34]: 26 | No. of tumors [35]: 21 | No. of tumors [36]: 22 | No. of tumors [37]: 16 | No. of tumors [38]: 12 | No. of tumors [39]: 22 | Tumors [40]: 24% | Tumors [41]: 38% | Tumors [42]: 16% | Tumors [43]: 11% | Tumors [44]: 9% | Tumors [45]: 25% | Tumors [46]: 51% | Tumors [47]: 24% | Tumors [48]: 25% | Tumors [49]: 14% | Tumors [50]: 29% | Tumors [51]: 34%
